{"source": "ChEMBL document CHEMBL3352816", "about": "“Synthesis and antiproliferative activity of imidazo[2,1-b][1,3,4]thiadiazole derivatives” (Bioorg Med Chem Lett, 2014)", "key": {"REH [1]": {"tested_on": "REH", "assay": "Induction of apoptosis in human REH cells assessed as induction of ROS production at 1 uM after 60 mins by flow cytometric analysis (reference value: 0.09 %)", "type": "functional"}, "REH [2]": {"tested_on": "REH", "assay": "Induction of apoptosis in human REH cells assessed as induction of ROS production at 100 nM after 10 mins by flow cytometric analysis (reference value: 0.33 %)", "type": "functional"}, "REH [3]": {"tested_on": "REH", "assay": "Induction of apoptosis in human REH cells assessed as induction of ROS production at 500 nM after 10 mins by flow cytometric analysis (reference value: 0.33 %)", "type": "functional"}, "REH [4]": {"tested_on": "REH", "assay": "Induction of apoptosis in human REH cells assessed as induction of ROS production at 1 uM after 10 mins by flow cytometric analysis (reference value: 0.33 %)", "type": "functional"}, "REH [5]": {"tested_on": "REH", "assay": "Induction of apoptosis in human REH cells assessed as induction of ROS production at 5 uM after 10 mins by flow cytometric analysis (reference value: 0.33 %)", "type": "functional"}, "REH [6]": {"tested_on": "REH", "assay": "Induction of apoptosis in human REH cells assessed as induction of ROS production at 10 uM after 10 mins by flow cytometric analysis (reference value: 0.33 %)", "type": "functional"}, "REH [7]": {"tested_on": "REH", "assay": "Induction of apoptosis in human REH cells assessed as PARP cleavage after 48 hrs by Western blot analysis", "type": "functional, cell-based", "in_short": "(§1)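 Reh cell lysates were prepared after 48 h treatment at 500 nM and 1 µM, with DMSO-treated cells as control. Western blotting used primary antibodies against KU70, PARP1, caspase 3, BID, caspase 9, FAS and caspase 8, with tubulin also probed.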"}, "REH [8]": {"tested_on": "REH", "assay": "Induction of apoptosis in human REH cells assessed as caspase 3 cleavage after 48 hrs by Western blot analysis", "type": "functional, cell-based", "in_short": "as §1"}, "REH [9]": {"tested_on": "REH", "assay": "Induction of apoptosis in human REH cells assessed as reduction of BID at 1 uM after 48 hrs by Western blot analysis", "type": "functional, cell-based", "in_short": "as §1"}, "REH [10]": {"tested_on": "REH", "assay": "Induction of apoptosis in human REH cells assessed as change in caspase 9 expression at 1 uM after 48 hrs by Western blot analysis", "type": "functional, cell-based", "in_short": "as §1"}, "REH [11]": {"tested_on": "REH", "assay": "Induction of apoptosis in human REH cells assessed as caspase 8 cleavage after 48 hrs by Western blot analysis", "type": "functional, cell-based", "in_short": "as §1"}, "[12]": {"assay": "Growth inhibition of human Leukemia cells", "type": "functional", "conditions": "Leukemia cell"}, "[13]": {"assay": "Growth inhibition of human CNS cancer cells", "type": "functional", "conditions": "Cancer cell lines"}, "[14]": {"assay": "Growth inhibition of human Melanoma cells", "type": "functional", "conditions": "Melanoma cell"}, "[15]": {"assay": "Growth inhibition of human Ovarian cancer cells", "type": "functional", "conditions": "Cancer cell lines"}, "[16]": {"assay": "Growth inhibition of human Renal cancer cells", "type": "functional", "conditions": "Cancer cell lines"}, "[17]": {"assay": "Growth inhibition of human Prostate cancer cells", "type": "functional", "conditions": "Cancer cell lines"}, "REH [18]": {"tested_on": "REH", "assay": "Cytotoxicity against human REH cells assessed as reduction in cell viability after 24 to 72 hrs by trypan blue exclusion assay", "type": "functional, cell-based", "in_short": "(§2)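 Reh, K562 and Nalm6 leukemic cells were treated with 10, 50, 100 and 250 µM or with 0.1, 0.5, 1, 5 and 10 µM (compounds dissolved in DMSO). Viability was scored by trypan blue after 24, 48 and 72 h. DMSO-treated cells served as vehicle control.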"}, "NALM-6": {"tested_on": "NALM-6", "assay": "Cytotoxicity against human NALM6 cells assessed as reduction in cell viability after 24 to 72 hrs by trypan blue exclusion assay", "type": "functional, cell-based", "in_short": "as §2"}, "REH [19]": {"tested_on": "REH", "assay": "Cytotoxicity against human REH cells assessed as reduction in cell viability at 5 to 10 uM after 48 to 72 hrs by MTT assay", "type": "functional, cell-based", "in_short": "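MTT viability read-out in leukemic cells treated with 10, 50, 100 and 250 µM or with 0.1, 0.5, 1, 5 and 10 µM. Cells harvested after 48 and 72 h. Compounds dissolved in DMSO.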"}, "REH [20]": {"tested_on": "REH", "assay": "Cytotoxicity against human REH cells assessed as induction of cell death at 3 uM after 24 to 72 hrs by live-dead cell assay", "type": "functional, cell-based", "conditions": "in the assay text read “24 to 48 hrs” for “24 to 72 hrs”", "in_short": "(§3)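 Reh leukemic and 293T human kidney epithelial cells were treated at 3 µM and compared by live-dead cell assay at 24 and 48 h.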"}, "HEK293 [21]": {"tested_on": "HEK293", "assay": "Cytotoxicity against HEK293 cells assessed as induction of cell death at 3 uM after 24 to 72 hrs by live-dead cell assay", "type": "cell-based", "conditions": "human, hek293, 3 µM; in the assay text read “24 to 48 hrs” for “24 to 72 hrs”", "in_short": "as §3"}, "REH [22]": {"tested_on": "REH", "assay": "Cytotoxicity against human REH cells assessed as reduction in cell viability at 3 uM after 24 to 72 hrs by trypan blue exclusion assay", "type": "functional, cell-based"}, "HEK293 [23]": {"tested_on": "HEK293", "assay": "Cytotoxicity against HEK293 cells assessed as reduction in cell viability at 3 uM after 24 to 72 hrs by trypan blue exclusion assay", "type": "cell-based", "conditions": "human, hek293, 3 µM"}, "REH [24]": {"tested_on": "REH", "assay": "Cell cycle arrest in human REH cells assessed as accumulation at subG1 phase after 48 hrs using propidium iodide by FACS analysis", "type": "functional, cell-based", "in_short": "(§4)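 Reh and Nalm6 cells exposed 48 h to 0.1, 0.5, 1 and 5 µM, harvested, stained with propidium iodide and analysed by flow cytometry. Gated fractions were sub G1, G1, S and G2. DMSO-treated cells served as vehicle control. Three independent experiments for Reh and two for Nalm6.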"}, "REH [25]": {"tested_on": "REH", "assay": "Cell cycle arrest in human REH cells assessed as reduction of cells in G2/M phase after 48 hrs using propidium iodide by FACS analysis", "type": "functional, cell-based", "in_short": "as §4"}, "REH [26]": {"tested_on": "REH", "assay": "Cell cycle arrest in human REH cells assessed as reduction of cells in G1 phase after 48 hrs using propidium iodide by FACS analysis", "type": "functional, cell-based", "in_short": "as §4"}, "REH [27]": {"tested_on": "REH", "assay": "Cell cycle arrest in human REH cells assessed as reduction of cells in S phase after 48 hrs using propidium iodide by FACS analysis", "type": "functional, cell-based", "in_short": "as §4"}, "[28]": {"assay": "Cell cycle arrest in human NALM6 cells assessed as accumulation at subG1 phase after 48 hrs using propidium iodide by FACS analysis", "type": "functional, cell-based", "conditions": "NALM-6", "in_short": "as §4"}, "[29]": {"assay": "Cell cycle arrest in human NALM6 cells assessed as reduction of cells in S phase after 48 hrs using propidium iodide by FACS analysis", "type": "functional, cell-based", "conditions": "NALM-6", "in_short": "as §4"}, "REH [30]": {"tested_on": "REH", "assay": "Induction of apoptosis in human REH cells assessed as viable cells at 1 uM after 48 hrs using annexin-v-FITC/propidium iodide by FACS analysis (reference value: 88.41 %)", "type": "functional", "conditions": "read-out: Activity"}, "REH [31]": {"tested_on": "REH", "assay": "Induction of apoptosis in human REH cells assessed as late apoptotic cells at 1 uM after 48 hrs using annexin-v-FITC/propidium iodide by FACS analysis (reference value: 5.51 %)", "type": "functional"}, "REH [32]": {"tested_on": "REH", "assay": "Induction of apoptosis in human REH cells assessed as induction of ROS production at 1 uM after 10 mins by flow cytometric analysis (reference value: 0.09 %)", "type": "functional"}, "REH [33]": {"tested_on": "REH", "assay": "Induction of apoptosis in human REH cells assessed as induction of ROS production at 1 uM after 15 mins by flow cytometric analysis (reference value: 0.09 %)", "type": "functional"}, "REH [34]": {"tested_on": "REH", "assay": "Induction of apoptosis in human REH cells assessed as induction of ROS production at 1 uM after 30 mins by flow cytometric analysis (reference value: 0.09 %)", "type": "functional"}, "REH [35]": {"tested_on": "REH", "assay": "Induction of apoptosis in human REH cells assessed as dead cells at 1 uM after 48 hrs using annexin-v-FITC/propidium iodide by FACS analysis (reference value: 0.03 %)"}}, "note": "Calls of active or inactive are those of the source. The rule behind the calls is not given here."}
{"smiles": "O=Cc1c(-c2ccc(Br)cc2)nc2sc(Cc3ccccc3)nn12", "values": [{"measurement": "Activity", "setting": "REH [1]", "value": 0.12, "unit": "%"}, {"measurement": "Activity", "setting": "REH [2]", "value": 0.77, "unit": "%"}, {"measurement": "Activity", "setting": "REH [3]", "value": 0.86, "unit": "%"}, {"measurement": "Activity", "setting": "REH [4]", "value": 0.28, "unit": "%"}, {"measurement": "Activity", "setting": "REH [5]", "value": 0.62, "unit": "%"}, {"measurement": "Activity", "setting": "REH [6]", "value": 0.41, "unit": "%"}, {"measurement": "Activity", "setting": "REH [7]", "value": "Dose-dependent effect"}, {"measurement": "Activity", "setting": "REH [8]", "value": "Dose-dependent effect"}, {"measurement": "Activity", "setting": "REH [9]", "value": "Active"}, {"measurement": "Activity", "setting": "REH [10]", "value": "inactive"}, {"measurement": "Activity", "setting": "REH [11]", "value": "Active"}, {"measurement": "GI50", "setting": "[12]", "value": 1.41, "unit": "µM"}, {"measurement": "TGI", "setting": "[12]", "value": 13.5, "unit": "µM"}, {"measurement": "GI50", "setting": "[13]", "value": 2.2, "unit": "µM"}, {"measurement": "LC50", "setting": "[13]", "value": 64.6, "unit": "µM"}, {"measurement": "TGI", "setting": "[13]", "value": 7.4, "unit": "µM"}, {"measurement": "GI50", "setting": "[14]", "value": 3.2, "unit": "µM"}, {"measurement": "LC50", "setting": "[14]", "value": 81.3, "unit": "µM"}, {"measurement": "TGI", "setting": "[14]", "value": 19.5, "unit": "µM"}, {"measurement": "GI50", "setting": "[15]", "value": 4.2, "unit": "µM"}, {"measurement": "TGI", "setting": "[15]", "value": 41.7, "unit": "µM"}, {"measurement": "GI50", "setting": "[16]", "value": 3.2, "unit": "µM"}, {"measurement": "LC50", "setting": "[16]", "value": 93.3, "unit": "µM"}, {"measurement": "TGI", "setting": "[16]", "value": 20, "unit": "µM"}, {"measurement": "GI50", "setting": "[17]", "value": 3, "unit": "µM"}, {"measurement": "TGI", "setting": "[17]", "value": 24.6, "unit": "µM"}, {"measurement": "Activity", "setting": "REH [18]", "value": "Dose-dependent effect"}, {"measurement": "Activity", "setting": "NALM-6", "value": "Dose-dependent effect"}, {"measurement": "Activity", "setting": "REH [19]", "value": "Active"}, {"measurement": "Activity", "setting": "REH [20]", "value": "Active"}, {"measurement": "Activity", "setting": "HEK293 [21]", "value": "Non-toxic"}, {"measurement": "Activity", "setting": "REH [22]", "value": "Active"}, {"measurement": "Activity", "setting": "HEK293 [23]", "value": "Non-toxic"}, {"measurement": "Activity", "setting": "REH [24]", "value": "Dose-dependent effect"}, {"measurement": "Activity", "setting": "REH [25]", "value": "Dose-dependent effect"}, {"measurement": "Activity", "setting": "REH [26]", "value": "Dose-dependent effect"}, {"measurement": "Activity", "setting": "REH [27]", "value": "Dose-dependent effect"}, {"measurement": "Activity", "setting": "[28]", "value": "Dose-dependent effect"}, {"measurement": "Activity", "setting": "[29]", "value": "Dose-dependent effect"}, {"measurement": "viability at 1 µM", "setting": "REH [30]", "value": 5.23, "unit": "%"}, {"measurement": "Activity", "setting": "REH [31]", "value": 51.32, "unit": "%"}, {"measurement": "Activity", "setting": "REH [32]", "value": 0.36, "unit": "%"}, {"measurement": "Activity", "setting": "REH [33]", "value": 0.09, "unit": "%"}, {"measurement": "Activity", "setting": "REH [34]", "value": 0.06, "unit": "%"}, {"measurement": "Activity", "setting": "REH [35]", "value": 0.42, "unit": "%"}]}
